Article PMC8282703 (Clinical cancer research : an official journal of the …, 2021)
Several values for one entry are separate records, joined by “and”; a condition that tells them apart may be missing. Equal values may be shown once. Read-outs that look alike come from different tables or passages of the source.

Columns and labels:
PKMYT1 = details: cited from earlier work
[1] = twice daily x 5 doses for 2 weeks, in 3-week cycles; cited from earlier work
[2] = Plasma pharmacokinetics of adavosertib; details: human, oral, 300 mg
advanced solid tumors [3] = details: cited from earlier work
[4] = system: recurrent uterine serous carcinoma; details: adavosertib monotherapy; cited from earlier work
[5] = system: pHH3, γH2AX, RAD51, pNbs1; assay: DNA damage response and mitosis markers in paired tumor biopsies; type: in vivo, patients
In short: (§1)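 Expansion-cohort patients got 300 mg once daily on days 1-5 and 8-12 of 21-day cycles, with prophylactic anti-emetics. Paired 18-gauge core needle tumor biopsies were taken on C1D1 and C1D8 before the daily dose, after the 72-h dosing pause on days 6-7. Nuclear marker levels were assessed. pY15-Cdk, γH2AX and pNbs1 were reported as percent nuclear area positive. Patients were grouped by baseline pY15-Cdk.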

Wee1 kinase [6] = assay: Nuclear pY15-Cdk1/2 in paired tumor biopsies; type: in vivo, patients
In short: as §1

Wee1 kinase [7] = details: cited from earlier work
phospho-Cdk1 = details: chemotherapy combinations, cited from earlier work
[8] = human, in vivo
advanced solid tumors [9] = assay: Phase 1 trial of adavosertib: tumor response by RECIST 1.1

C=CCn1c(=O)c2cnc(Nc3ccc(N4CCN(C)CC4)cc3)nc2n1-c1cccc(C(C)(C)O)n1 [adavosertib]
Inhibition of PKMYT1 (PKMYT1): does not substantially inhibit PKMYT1
MTD, twice-daily regimen [1]: 225 mg
concentration at 72 h [2]: > 5 nM
Overall response rate, twice-daily adavosertib (advanced solid tumors [3]; 25 enrolled patients, 90% confidence interval [1%, 23%]): 8%
PRs, twice-daily adavosertib (advanced solid tumors [3]; among 25 enrolled patients): 2 patients
Preliminary overall response rate [4]: 29%
Nuclear pHH3 levels between baseline and C1D8 ([5]; 8 patients): generally unchanged
Changes in tumor levels of nuclear RAD51 ([5]; 8 patients, baseline vs C1D8): None of the 8 patients evaluable for pharmacodynamic response showed changes
Levels of DNA repair markers (γH2AX and/or pNbs1) at C1D8 ([5]; both patients with significantly decreased pY15-Cdk): significant increases
pHH3 positivity at C1D8, patient 1010056 ([5]; from 1.1% at baseline, best response PD, p < 0.0001): 4.1 % cells positive
Increases in nuclear pY15-Cdk at C1D8 (Wee1 kinase [6]; 4 of 5 patients with low baseline pY15-Cdk (≤ 2.2% NAP), p < 0.0001): 192%-1094%
Patients with tumor pY15-Cdk levels higher than baseline on C1D8 (pre-dose) (Wee1 kinase [6]; of 8 patients with evaluable biopsy pairs (of 5 with low baseline)): 4 patients
Reduction of nuclear pY15-Cdk, twice-daily arm, individual patients (Wee1 kinase [7]; 2-5 hours after dose 5, 2 of 2 patients): 84% and 90%
Wee1 kinase suppression (pY15-Cdk1/2 reduction), twice-daily arm (Wee1 kinase [7]; tumor biopsies 2-5 hours after the fifth dose): 80-90%
Target suppression (phospho-Cdk1 attenuation) (phospho-Cdk1; adavosertib twice daily at 25 mg): not at 25 mg
Target suppression (phospho-Cdk1 attenuation) (phospho-Cdk1; adavosertib twice daily at 200 mg or 225 mg): significant target suppression
Alanine aminotransferase increased, Grade 1-2 (%) (human, in vivo): 11 (26%) patients (%)
Anemia, Grade 1-2 (%) (human, in vivo): 20 (47%) patients (%)
Anemia, Grade 3 (%) (human, in vivo): 9 (21%) patients (%)
Anemia, any-grade (human, in vivo): 69%
Anemia, ≥ grade 3 (human, in vivo): 21%
Anorexia, Grade 1-2 (%) (human, in vivo): 17 (40%) patients (%)
Aspartate aminotransferase increased, Grade 1-2 (%) (human, in vivo): 11 (26%) patients (%)
Dehydration, Grade 1-2 (%) (human, in vivo): 5 (12%) patients (%)
Dehydration, Grade 3 (%) (human, in vivo): 1 (2%) patients (%)
Diarrhea, Grade 1-2 (%) (human, in vivo): 25 (60%) patients (%)
Diarrhea, Grade 3 (%) (human, in vivo): 2 (5%) patients (%)
Dose-limiting toxicities (type) (human, in vivo): grade 4 hematological toxicity and grade 3 fatigue
Fatigue, Grade 1-2 (%) (human, in vivo): 19 (45%) patients (%)
Fatigue, Grade 3 (%) (human, in vivo): 3 (7%) patients (%)
Febrile neutropenia, Grade 3 (%) (human, in vivo): 1 (2%) patients (%)
Gastrointestinal adverse events (nausea, vomiting, diarrhea) that were ≥ grade 3 (human, in vivo): ≤ 12%
Hypoalbuminemia, Grade 1-2 (%) (human, in vivo): 9 (21%) patients (%)
Hypocalcemia, Grade 1-2 (%) (human, in vivo): 3 (7%) patients (%)
Hypocalcemia, Grade 3 (%) (human, in vivo): 1 (2%) patients (%)
Hypocalcemia, grade 3 incidence (human, in vivo): 2%
Hypokalemia, Grade 1-2 (%) (human, in vivo): 5 (12%) patients (%)
Hypokalemia, Grade 3 (%) (human, in vivo): 1 (2%) patients (%)
Hypokalemia, grade 3 incidence (human, in vivo): 2%
Hypomagnesemia, Grade 1-2 (%) (human, in vivo): 7 (17%) patients (%)
Hypomagnesemia, Grade 3 (%) (human, in vivo): 1 (2%) patients (%)
Hypomagnesemia, grade 3 incidence (human, in vivo): 2%
Hyponatremia, Grade 1-2 (%) (human, in vivo): 8 (19%) patients (%)
Hyponatremia, Grade 3 (%) (human, in vivo): 1 (2%) patients (%)
Hyponatremia, grade 3 incidence (human, in vivo): 2%
Hypophosphatemia, Grade 1-2 (%) (human, in vivo): 10 (24%) patients (%)
Hypophosphatemia, Grade 3 (%) (human, in vivo): 6 (14%) patients (%)
Hypophosphatemia, ≥ grade 3 (human, in vivo): 14%
Leukopenia, Grade 1-2 (%) (human, in vivo): 12 (29%) patients (%)
Leukopenia, Grade 3 (%) (human, in vivo): 5 (12%) patients (%)
Leukopenia, Grade 4 (%) (human, in vivo): 4 (10%) patients (%)
Leukopenia, grade 4 events (human, in vivo): 10%
Leukopenia, ≥ grade 3 (human, in vivo): 21%
Lymphopenia, Grade 1-2 (%) (human, in vivo): 18 (43%) patients (%)
Lymphopenia, Grade 3 (%) (human, in vivo): 12 (29%) patients (%)
Lymphopenia, any-grade (human, in vivo): 71%
Lymphopenia, ≥ grade 3 (human, in vivo): 29%
Median duration until recovery, grade 3/4 leukopenia (human, in vivo): 5 days
Median duration until recovery, grade 3/4 lymphopenia (human, in vivo): 18 days
Median duration until recovery, grade 3/4 neutropenia (human, in vivo): 5 days
Nausea, Grade 1-2 (%) (human, in vivo): 31 (74%) patients (%)
Nausea, Grade 3 (%) (human, in vivo): 3 (7%) patients (%)
Nausea, any grade, patients (human, in vivo): 81%
Nausea, vomiting, or diarrhea, each, patients (human, in vivo): > 60%
Neutropenia, Grade 1-2 (%) (human, in vivo): 5 (12%) patients (%)
Neutropenia, Grade 3 (%) (human, in vivo): 4 (10%) patients (%)
Neutropenia, Grade 4 (%) (human, in vivo): 5 (12%) patients (%)
Neutropenia, grade 4 events (human, in vivo): 12%
Thrombocytopenia, Grade 1-2 (%) (human, in vivo): 13 (31%) patients (%)
Thrombocytopenia, Grade 3 (%) (human, in vivo): 5 (12%) patients (%)
Thrombocytopenia, Grade 4 (%) (human, in vivo): 1 (2%) patients (%)
Thrombocytopenia, grade 4 events (human, in vivo): 2%
Vomiting, Grade 1-2 (%) (human, in vivo): 24 (57%) patients (%)
Vomiting, Grade 3 (%) (human, in vivo): 5 (12%) patients (%)
DLTs at dose levels other than 400 mg QD (in vivo): No DLTs
Recommended phase 2 dose (RPh2D) (once daily on days 1-5 and 8-12 in 21-day cycles): 300 mg
Upper respiratory infection, Grade 3 (%) (once-daily adavosertib, n = 42 patients): 1 (2%) patients (%)
Plasma concentrations day 5 versus day 1 [8]: higher on day 5 compared to day 1
Median number of treatment cycles, patients with SD (advanced solid tumors [9]; 20 patients, range 2-26): 4 cycles
Patients with SD receiving ≥ 11 cycles of treatment (advanced solid tumors [9]; of 20 patients with SD): 5 patients
Patients with best response of SD for ≥ 9 months (advanced solid tumors [9]; once-daily adavosertib): 5 patients
Overall response rate (advanced solid tumors [9]; once-daily adavosertib, 42 enrolled patients, 90% confidence interval [6%, 26%]): 14%
Patients with PR at the 400 mg dose level (advanced solid tumors [9]; out of the 3 enrolled, both ovarian cancer, dose-reduced to 300 mg): 2 patients
Patients with PR at the MTD (300 mg) (advanced solid tumors [9]; out of the 26 enrolled at the MTD): 4 patients
